Source: ChEMBL document CHEMBL4819032, “Structure-based design of highly selective 2,4,5-trisubstituted pyrimidine CDK9 inhibitors as anti-cancer agents” (Eur J Med Chem, 2021)

Experiments:
MCF7 = test: Growth inhibition of human MCF7 cells after 48 hrs by MTT assay; type: functional
CDK2/Cyclin A2 = CDK2/Cyclin A2 (Homo sapiens, UniProt P24941); test: Inhibition of recombinant human full length CDK2/Cyclin A using histone H1 as substrate incubated for 40 mins in presence of [gamma-33P]-ATP by scintillation counting method; type: protein-complex assay
CDK9/cyclin T1 = CDK9/cyclin T1 (Homo sapiens, UniProt P50750); test: Inhibition of recombinant human full length CDK9/Cyclin T1 using KTFCGTPEYLAPEVRREPRILSEEEQEMFRDFDYIADWC as substrate incubated for 40 mins in presence of [gamma-33P]-ATP by scintillation counting method; type: protein-complex assay
Procedure, shortened: (§1)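 Radiometric kinase assay with ATP at each kinase's Km(app). IC50 values come from 10-point dose-response curves, and apparent Ki is calculated from IC50 and the kinase's Km(ATP).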

Homo sapiens [1] = species on record: Homo sapiens; test: Selectivity index, ratio of Ki for inhibition of recombinant human full length CDK2/Cyclin A to Ki for inhibition of recombinant human full length CDK9/Cyclin T1
Procedure, shortened: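 Ratio of apparent Ki values for the two CDK/cyclin complexes. Each Ki is derived from an IC50 (10-point radiometric dose-response, ATP at Km(app)) using the kinase's Km(ATP). The selectivity index is defined as Ki(CDK2)/Ki(CDK9).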

HCT-116 = test: Growth inhibition of human HCT-116 cells after 48 hrs by MTT assay; type: functional
[2] = target: Cyclin-dependent kinase 1/cyclin B1 (Homo sapiens, UniProt P06493); test: Inhibition of recombinant human full length CDK1/Cyclin B using histone H1 as substrate incubated for 40 mins in presence of [gamma-33P]-ATP by scintillation counting method; type: protein-complex assay; procedure, shortened: as §1
[3] = Growth inhibition of patient derived CLL cells after 48 hrs by annexin V-FITC staining based flow cytometric analysis; type: functional; settings: Homo sapiens, CLL-CII
Procedure, shortened: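 Freshly isolated primary CLL cells (10⁶/mL) in RPMI with 10% foetal calf serum, L-glutamine, penicillin and streptomycin, 37 °C, 5% CO₂, exposed to inhibitor for 48 h. Cells labelled with CD19-APC and annexin V-FITC; apoptosis quantified by flow cytometry in CD19+ cells. LD50 is the concentration killing 50% of CLL cells.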

[4] = target: Cyclin-dependent kinase 7/ cyclin H (Homo sapiens, UniProt P50613); test: Inhibition of recombinant human full length CDK7/Cyclin H using peptide as substrate incubated for 40 mins in presence of [gamma-33P]-ATP by scintillation counting method; type: protein-complex assay; procedure, shortened: as §1
Homo sapiens [5] = species on record: Homo sapiens; test: Selectivity index, ratio of Ki for inhibition of recombinant human full length […]
HT-29 = test: Growth inhibition of human HT-29 cells after 48 hrs by MTT assay; type: functional
A549 = test: Growth inhibition of human A549 cells after 48 hrs by MTT assay; type: functional
HeLa = test: Growth inhibition of human HeLa cells after 48 hrs by MTT assay; type: functional
MIA PaCa-2 = test: Growth inhibition of human MIA PaCa-2 cells after 48 hrs by MTT assay; type: functional
A2780 = test: Growth inhibition of human A2780 cells after 48 hrs by MTT assay; type: functional
MDA-MB-468 = test: Growth inhibition of human MDA-MB-468 cells after 48 hrs by MTT assay; type: functional

Sequence of CDK9/cyclin T1 (O60563 whole entry): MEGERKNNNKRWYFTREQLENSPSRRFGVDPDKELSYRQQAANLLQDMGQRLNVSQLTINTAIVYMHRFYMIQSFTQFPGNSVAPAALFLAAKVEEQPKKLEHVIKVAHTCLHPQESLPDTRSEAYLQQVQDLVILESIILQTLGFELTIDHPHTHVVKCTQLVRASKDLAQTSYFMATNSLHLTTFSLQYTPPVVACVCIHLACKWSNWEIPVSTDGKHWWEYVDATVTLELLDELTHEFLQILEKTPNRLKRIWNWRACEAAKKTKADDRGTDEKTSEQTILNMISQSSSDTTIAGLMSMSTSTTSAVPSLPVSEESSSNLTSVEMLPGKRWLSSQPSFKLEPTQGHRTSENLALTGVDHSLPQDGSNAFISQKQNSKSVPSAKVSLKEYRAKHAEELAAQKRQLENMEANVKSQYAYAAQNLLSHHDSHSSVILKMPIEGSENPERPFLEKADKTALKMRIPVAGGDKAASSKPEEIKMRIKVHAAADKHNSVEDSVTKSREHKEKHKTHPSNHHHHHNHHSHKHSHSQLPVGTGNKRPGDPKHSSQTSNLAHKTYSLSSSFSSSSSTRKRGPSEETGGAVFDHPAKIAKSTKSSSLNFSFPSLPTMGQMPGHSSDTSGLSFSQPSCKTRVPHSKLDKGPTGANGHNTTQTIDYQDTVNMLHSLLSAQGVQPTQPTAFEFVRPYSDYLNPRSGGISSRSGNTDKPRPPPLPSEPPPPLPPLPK
Sequence of CDK9/cyclin T1 (P50750 whole entry): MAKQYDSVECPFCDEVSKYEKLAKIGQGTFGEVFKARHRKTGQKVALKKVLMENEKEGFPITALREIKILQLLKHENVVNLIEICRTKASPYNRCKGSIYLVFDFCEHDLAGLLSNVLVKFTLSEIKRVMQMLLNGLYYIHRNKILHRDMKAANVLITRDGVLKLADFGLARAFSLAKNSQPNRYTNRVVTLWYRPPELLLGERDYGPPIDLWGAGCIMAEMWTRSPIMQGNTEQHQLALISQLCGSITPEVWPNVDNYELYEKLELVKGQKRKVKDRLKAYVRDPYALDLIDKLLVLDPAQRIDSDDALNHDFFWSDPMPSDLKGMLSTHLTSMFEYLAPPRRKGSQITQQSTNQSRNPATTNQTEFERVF
Sequence of Cyclin-dependent kinase 7/ cyclin H (P51946 whole entry): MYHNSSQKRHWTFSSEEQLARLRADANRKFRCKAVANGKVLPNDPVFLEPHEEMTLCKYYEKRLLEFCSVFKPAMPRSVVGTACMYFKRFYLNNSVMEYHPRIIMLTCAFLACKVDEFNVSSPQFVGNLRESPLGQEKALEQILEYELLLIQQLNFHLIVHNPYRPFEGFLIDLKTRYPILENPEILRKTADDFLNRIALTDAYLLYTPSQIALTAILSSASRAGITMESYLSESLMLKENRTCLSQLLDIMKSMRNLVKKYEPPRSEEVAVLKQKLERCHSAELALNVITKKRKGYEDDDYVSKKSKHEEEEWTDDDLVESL
Sequence of Cyclin-dependent kinase 7/ cyclin H (P50613 whole entry): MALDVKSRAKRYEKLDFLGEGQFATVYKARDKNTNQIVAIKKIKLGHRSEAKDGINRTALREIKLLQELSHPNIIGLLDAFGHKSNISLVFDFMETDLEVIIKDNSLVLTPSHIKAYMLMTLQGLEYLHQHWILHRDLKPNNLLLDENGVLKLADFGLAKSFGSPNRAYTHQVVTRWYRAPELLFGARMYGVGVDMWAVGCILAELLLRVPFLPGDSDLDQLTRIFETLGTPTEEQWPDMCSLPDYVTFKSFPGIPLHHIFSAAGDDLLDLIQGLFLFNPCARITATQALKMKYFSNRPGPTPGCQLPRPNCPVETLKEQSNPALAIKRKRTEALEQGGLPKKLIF
Sequence of Cyclin-dependent kinase 1/cyclin B1 (P06493 whole entry): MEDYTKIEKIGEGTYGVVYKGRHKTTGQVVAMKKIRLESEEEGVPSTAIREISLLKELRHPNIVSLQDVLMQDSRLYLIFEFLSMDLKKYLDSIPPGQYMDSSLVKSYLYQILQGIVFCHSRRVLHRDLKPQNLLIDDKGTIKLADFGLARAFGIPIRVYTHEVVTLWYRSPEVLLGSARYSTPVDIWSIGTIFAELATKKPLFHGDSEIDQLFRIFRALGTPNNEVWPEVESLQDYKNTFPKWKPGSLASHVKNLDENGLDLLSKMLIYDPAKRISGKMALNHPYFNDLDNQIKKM
Sequence of Cyclin-dependent kinase 1/cyclin B1 (P14635 whole entry, further chain): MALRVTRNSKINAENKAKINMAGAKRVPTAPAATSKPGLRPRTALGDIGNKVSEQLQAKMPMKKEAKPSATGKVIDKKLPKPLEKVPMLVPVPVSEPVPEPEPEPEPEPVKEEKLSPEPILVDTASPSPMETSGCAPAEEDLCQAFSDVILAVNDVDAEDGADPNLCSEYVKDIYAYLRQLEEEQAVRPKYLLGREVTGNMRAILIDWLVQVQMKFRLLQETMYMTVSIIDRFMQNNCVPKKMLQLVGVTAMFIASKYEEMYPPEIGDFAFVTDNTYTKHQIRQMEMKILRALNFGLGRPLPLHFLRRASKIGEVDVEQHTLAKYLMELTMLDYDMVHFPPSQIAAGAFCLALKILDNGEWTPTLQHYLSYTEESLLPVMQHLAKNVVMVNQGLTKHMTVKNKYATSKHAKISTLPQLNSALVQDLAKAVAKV

Structure (SMILES) | GI50 (MCF7) [µM] | Ki (CDK2/Cyclin A2) [µM] | Ki (CDK9/cyclin T1) [µM] | Ratio Ki (Homo sapiens [1]) | GI50 (HCT-116) [µM] | Ki [2] [µM] | Ki [4] [µM] | Ratio Ki (Homo sapiens [5]) | GI50 (HT-29) [µM] | GI50 (A549) [µM] | GI50 (HeLa) [µM] | GI50 (MIA PaCa-2) [µM] | GI50 (A2780) [µM] | GI50 (MDA-MB-468) [µM] | GI50 [3] [µM]
CNc1nc(C(F)(F)F)c(-c2ccnc(Nc3cccc(N4CCCNCC4)c3)n2)s1 | 0.65 | 0.014 | 0.008 | 2 | 0.07 | – | – | – | – | – | – | – | – | – | –
CNc1nc(C)c(-c2nc(Nc3cccc(N4CCN(C)CC4)c3)ncc2C)s1 | 1.89 | 0.586 | 0.02 | 29 | 1.29 | – | – | – | – | – | – | – | – | – | –
CNc1nc(C)c(-c2ccnc(Nc3cc(N4CCN(C(C)=O)CC4)cc(N4CCN(C(C)=O)CC4)c3)n2)s1 | 0.42 | 2.07 | 0.187 | 11 | 0.2 | – | – | – | – | – | – | – | – | – | –
CNc1nc(C)c(-c2nc(Nc3cccc(N4CCN(C(C)=O)CC4)c3)ncc2Br)s1 | – | 0.125 | 0.0075 | 16 | – | – | – | – | – | – | – | – | – | – | –
CNc1nc(C)c(-c2ccnc(Nc3cccc(N4CCN(C(C)=O)CC4)c3)n2)s1 | 5.28 | 0.281 | 0.032 | 9 | 0.58 | – | – | – | – | – | – | – | – | – | –
CNc1nc(C)c(-c2nc(Nc3cccc(N4CCNCC4)c3)ncc2C(F)(F)F)s1 | 3.05 | 1.93 | 0.049 | 40 | 4.05 | – | – | – | – | – | – | – | – | – | –
CNc1nc(C)c(-c2nc(Nc3cc(C)cc(N4CCCCCC4)c3)ncc2C#N)s1 | 7.04 | 0.052 | 0.025 | 2 | 4.05 | – | – | – | – | – | – | – | – | – | –
CNc1nc(C(C)C)c(-c2ccnc(Nc3cccc(N4CCN(C(C)=O)CC4)c3)n2)s1 | 0.07 | 0.68 | 0.091 | 8 | 0.08 | – | – | – | – | – | – | – | – | – | –
CNc1nc(C)c(-c2nc(Nc3cc(C)cc(N4CCNCC4)c3)ncc2C#N)s1 | 0.61 | 0.045 | 0.006 | 8 | 0.08 | – | – | – | – | – | – | – | – | – | –
CNc1nc(C)c(-c2nc(Nc3cccc(N4CCOCC4)c3)ncc2Cl)s1 | 0.72 | 0.022 | 0.004 | 6 | 0.43 | – | – | – | – | – | – | – | – | – | –
CNc1ncc(-c2ccnc(Nc3cccc(N4CCCNCC4)c3)n2)s1 | 0.06 | 0.022 | 0.003 | 7 | 0.08 | – | – | – | – | – | – | – | – | – | –
CNc1nc(C)c(-c2nc(Nc3cccc(N4CCN(C)CC4)c3)ncc2Cl)s1 | 0.68 | 0.107 | 0.005 | 21 | 0.66 | – | – | – | – | – | – | – | – | – | –
CN1CC[C@H](c2c(O)cc(O)c3c(=O)cc(-c4ccccc4Cl)oc23)[C@H](O)C1 [ALVOCIDIB] | 0.092 | – | – | – | 0.056 | – | – | – | 0.131 | 0.145 | 0.043 | 0.078 | 0.064 | 0.096 | –
CNc1nc(C)c(-c2nc(Nc3cccc(N4CCN(C(C)=O)CC4)c3)ncc2C)s1 | 3.65 | 0.794 | 0.012 | 66 | 0.55 | – | – | – | – | – | – | – | – | – | –
CNc1nc(C)c(-c2nc(Nc3cccc(N4CCN(C(C)=O)CC4)c3)ncc2C(F)(F)F)s1 | 25 | 1.22 | 0.095 | 13 | 4.8 | – | – | – | – | – | – | – | – | – | –

More lines, main results first:

GI50 (MCF7) [µM] | Ki (CDK2/Cyclin A2) [µM] | Ki (CDK9/cyclin T1) [µM] | Ratio Ki (Homo sapiens [1]) | GI50 (HCT-116) [µM] | Ki [2] [µM] | Ki [4] [µM] | Ratio Ki (Homo sapiens [5]) | GI50 (HT-29) [µM] | GI50 (A549) [µM] | GI50 (HeLa) [µM] | GI50 (MIA PaCa-2) [µM] | GI50 (A2780) [µM] | GI50 (MDA-MB-468) [µM] | Structure (SMILES) | GI50 [3] [µM]
2.4 | 0.248 | 0.021 | 12 | 0.7 | – | – | – | – | – | – | – | – | – | CNc1nc(C)c(-c2nc(Nc3cc(N4CCN(C(C)=O)CC4)cc(N4CCN(C(C)=O)CC4)c3)ncc2C#N)s1 | –
0.87 | 1.24 | 0.008 | 156 | 1.37 | 0.785 | 0.089 | 100 | – | – | – | – | – | – | CNc1nc(C)c(-c2nc(Nc3cccc(N4CCCNCC4)c3)ncc2C)s1 | 0.81
> 5 | 0.503 | 0.062 | 8 | > 5 | – | – | – | – | – | – | – | – | – | C=Cc1cnc(Nc2cccc(N3CCOCC3)c2)nc1-c1sc(NC)nc1C | –
0.38 | 0.831 | 0.047 | 18 | 0.34 | – | – | – | – | – | – | – | – | – | CNc1nc(C)c(-c2ccnc(Nc3cc(N4CCOCC4)cc(N4CCOCC4)c3)n2)s1 | –
6.44 | 0.525 | 0.019 | 28 | 2.12 | – | – | – | – | – | – | – | – | – | CNc1nc(C)c(-c2nc(Nc3cccc(N4CCNC(=O)CC4)c3)ncc2C)s1 | –
0.09 | 0.055 | 0.009 | 6 | 0.02 | – | – | – | – | – | – | – | – | – | CNc1nc(C)c(-c2nc(Nc3cc(N4CCOCC4)cc(N4CCOCC4)c3)ncc2C#N)s1 | –
0.95 | 0.016 | 0.005 | 3 | 0.49 | – | – | – | – | – | – | – | – | – | CNc1nc(C)c(-c2nc(Nc3cc(C)cc(N4CCOCC4)c3)ncc2C#N)s1 | –
0.45 | 0.444 | 0.01 | 44 | 0.36 | – | – | – | – | – | – | – | – | – | CNc1nc(C)c(-c2nc(Nc3cccc(N4CCOCC4)c3)ncc2C)s1 | –
4.13 | 0.044 | 0.006 | 7 | 1.54 | – | – | – | – | – | – | – | – | – | CNc1nc(C)c(-c2nc(Nc3cccc(N4CCCCCC4)c3)ncc2C#N)s1 | –
2 | 1.37 | 0.043 | 32 | 0.78 | – | – | – | – | – | – | – | – | – | CNc1nc(C)c(-c2nc(Nc3cc(N4CCN(C(C)=O)CC4)cc(N4CCN(C(C)=O)CC4)c3)ncc2C)s1 | –
0.83 | 0.087 | 0.007 | 12 | 0.5 | – | – | – | – | – | – | – | – | – | CNc1nc(C)c(-c2nc(Nc3cccc(N4CCN(S(C)(=O)=O)CC4)c3)ncc2C)s1 | –
0.08 | 0.087 | 0.034 | 2.5 | 0.06 | – | – | – | – | – | – | – | – | – | CC(=O)N1CCN(c2cccc(Nc3ncc4c(n3)-c3sc(N)nc3CC4)c2)CC1 | –
0.86 | 0.711 | 0.008 | 89 | 0.83 | 1.12 | 0.472 | 100 | – | – | – | – | – | – | CNc1nc(C)c(-c2nc(Nc3cccc(N4CCNCC4)c3)ncc2C)s1 | –
1.95 | 0.128 | 0.04 | 3 | 0.77 | – | – | – | – | – | – | – | – | – | CNc1nc(C2CC2)c(-c2ccnc(Nc3cccc(C(=O)NC4CCN(C)CC4)c3)n2)s1 | –
